Assay [1] has as its system Escherichia coli. The assay can be described thus: Antibacterial activity against Escherichia coli ATCC 25922 incubated for 18 hrs by dilution antimicrobial susceptibility test. The assay is classed as functional. An outline of the steps:
(§1)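 Dilution susceptibility test for aerobic bacteria. Compounds in DMSO, serially diluted to 10 concentrations (0.5–256 μg/mL), tested in triplicate. Positive controls were vancomycin for MRSA ATCC 33591 and gentamicin for E. coli ATCC 25922. Each plate carried six untreated media controls. Incubation was 35 °C for 18 h. MIC was read as the lowest concentration with no visible bacterial growth.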

In assay [2] the test system is Escherichia coli. The assay can be described thus: Antibacterial activity against Escherichia coli ATCC 25922 at 256 ug/ml incubated for 18 hrs by dilution antimicrobial susceptibility test. It is filed as functional, organism-based. An outline of the steps:
as §1

Assay [3] has as its system Staphylococcus aureus. As to the kind of experiment: Antibacterial activity against methicillin-resistant Staphylococcus aureus ATCC 33591 at 256 ug/ml incubated for 18 hrs by dilution antimicrobial susceptibility test.
For assay [4], the system named is Staphylococcus aureus. The assay can be described thus: Antibacterial activity against methicillin-resistant Staphylococcus aureus ATCC 33591 incubated for 18 hrs by dilution antimicrobial susceptibility test. As to conditions: ATCC 33591, 18 h.

In brackets after ≈: the same amount, converted by molar mass. Activity calls are given as the source filed them. The calls are words filed in the database; no cut-off is given here.

Regarding GENTAMICIN, in the assay with Escherichia coli [1], the MIC came to 4 µg/mL.

Turning to `C[C@@H]1O[C@H](O[C@H]2CC[C@H](O)O[C@@H]2C)C[C@@](C)(N)[C@H]1O[C@H]1CC[C@H](OC(=O)c2cc(Cl)c[nH]2)[C@@H](C)O1`, the outcome in the assay with Escherichia coli [2] and in the assay on Staphylococcus aureus [3] was inactive. Consider `CN[C@H](CC(C)C)C(=O)N[C@H]1C(=O)N[C@@H](CC(N)=O)C(=O)N[C@H]2C(=O)N[C@H]3C(=O)N[C@H](C(=O)N[C@H](C(=O)O)c4cc(O)cc(O)c4-c4cc3ccc4O)[C@H](O)c3ccc(c(Cl)c3)Oc3cc2cc(c3O[C@@H]2O[C@H](CO)[C@@H](O)[C@H](O)[C@H]2O[C@H]2C[C@](C)(N)[C@H](O)[C@H](C)O2)Oc2ccc(cc2Cl)[C@H]1O` [VANCOMYCIN], for which, in the assay on Staphylococcus aureus [4], the MIC came out at 0.25 µg/mL (≈ 0.173 µM). With `C[C@@H]1O[C@@H](O)C[C@@](C)(N)[C@H]1O[C@H]1CC[C@H](OC(=O)c2ccc[nH]2)[C@@H](C)O1`, the result in the assay on Escherichia coli [2] and in the assay on Staphylococcus aureus [3] was inactive. Consider `C[C@@H]1O[C@@H](O)C[C@@](C)(N)[C@H]1O[C@H]1CC[C@H](OC(=O)c2cc(Br)c[nH]2)[C@@H](C)O1`, for which the MIC against Escherichia coli [1] (ATCC 25922, 18 h) was found to be 64 µg/mL (≈ 143 µM); against Staphylococcus aureus [4] it was 32 µg/mL (≈ 71.5 µM). The like results for `C[C@@H]1O[C@@H](O)C[C@@](C)(N)[C@H]1O[C@H]1CC[C@H](OC(=O)c2cc(Cl)c[nH]2)[C@@H](C)O1` were, in that order, 64 µg/mL (≈ 159 µM) and 32 µg/mL (≈ 79.4 µM). In the case of `C[C@@H]1O[C@H](O)C[C@@](C)(NC(=O)CCC(=O)O)[C@H]1O[C@@H]1C[C@@](C)(N)[C@@H](O[C@H]2CC[C@H](OC(=O)c3cc(Cl)c[nH]3)[C@@H](C)O2)[C@H](C)O1`, the result in the assay with Escherichia coli [2] and in the assay on Staphylococcus aureus [3] was inactive.

One may read the MIC as the lowest concentration found to suppress growth. Low readings indicate inhibition by little substance, high ones a need for much substance.

The values are drawn from ChEMBL document CHEMBL4414668, “Phallusialides A-E, Pyrrole-Derived Alkaloids Discovered from a Marine-Derived Micromonospora sp. Bacterium Using MS-Based Metabolomics Approaches” (2019).
